Measurements as given in ChEMBL document CHEMBL2417493, “Novel cycloalkylthiophene-imine derivatives bearing benzothiazole scaffold: synthesis, characterization and antiviral activity evaluation” (Bioorg Med Chem Lett, 2013).
≈ marks a conversion by molar mass, not a printed value. Calls of active or inactive are those of the source. The calls are words filed in the database; no cut-off is given here.

How the values were obtained:
Influenza A virus [1] = experiment: Antiviral activity against influenza A virus H1N1 infected in dog MDCK cells assessed as inhibition of virus-induced cytopathogenicity at 32 ug/ml after 48 hrs by crystal violet staining method; assay type: functional, organism-based
Method in brief: (§1)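 Single-concentration screen with these pairings: RD/EV71, HepG2/CVB5, HeLa/ADV7, MDCK/H1N1. Cells were infected and kept 48 h in the presence of compound at one fixed concentration; some EV71 tests used the lower level. Inhibition of virus proliferation was read by crystal violet staining.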

unidentified adenovirus [2] = experiment: Antiviral activity against Adenovirus type 7 infected in human HeLa cells assessed as inhibition of virus-induced cytopathogenicity at 32 ug/ml after 48 hrs by crystal violet staining method; assay type: functional; details: for inhibition at 32 µg/mL: type 7, HeLa; method in brief: as §1
Coxsackievirus B5 [3] = experiment: Antiviral activity against Coxsackievirus B5 infected in human HepG2 cells assessed as inhibition of virus-induced cytopathogenicity at 32 ug/ml after 48 hrs by crystal violet staining method; assay type: functional; details: for inhibition at 32 µg/mL: Enterovirus B, HepG2, 48 h; method in brief: as §1
Enterovirus [4] = experiment: Antiviral activity against Enterovirus 71 infected in human rhabdomyosarcoma cells assessed as inhibition of virus-induced cytopathogenicity at 32 ug/ml after 48 hrs by crystal violet staining method; assay type: functional; details: for inhibition at 32 µg/mL: Enterovirus, 71, 48 h; method in brief: as §1
Influenza A virus [5] = experiment: Antiviral activity against influenza A virus H1N1 infected in dog MDCK cells assessed as inhibition of virus-induced cytopathogenicity after 48 hrs by crystal violet staining method; assay type: functional, organism-based
Method in brief: (§2)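 Virus–cell pairings were EV71 in RD, CVB5 in HepG2, ADV7 in HeLa and influenza A H1N1 in MDCK. Compounds were added […], and total infectivity was read by crystal violet staining. EC50 is the concentration reducing viral replication by 50%. Values are mean SD of three independent experiments.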

unidentified adenovirus [6] = experiment: Antiviral activity against Adenovirus type 7 infected in human HeLa cells assessed as inhibition of virus-induced cytopathogenicity after 48 hrs by crystal violet staining method; assay type: functional, organism-based; details: for EC50: unidentified adenovirus, type 7, HeLa, 48 h; method in brief: as §2
[7] = Cytotoxicity against human HeLa cells after 72 hrs by MTT assay; assay type: cell-based
Method in brief: (§3)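 MTT assay on RD (rhabdomyosarcoma), HepG2 and HeLa cell lines. CC50 is the concentration that cut cell viability by 50% relative to 0.1% DMSO-treated mock-control cells. Values are mean and SD of three independent experiments.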

Coxsackievirus B5 [8] = experiment: Antiviral activity against Coxsackievirus B5 infected in human HepG2 cells assessed as inhibition of virus-induced cytopathogenicity after 48 hrs by crystal violet staining method; assay type: functional, organism-based; details: for EC50: Enterovirus B, HepG2, 48 h; method in brief: as §2
[9] = Cytotoxicity against human HepG2 cells after 72 hrs by MTT assay; assay type: cell-based; method in brief: as §3
[10] = Selectivity index, ratio of CC50 for human rhabdomyosarcoma cells to EC50 for Enterovirus 71 infected in human rhabdomyosarcoma cells; assay type: toxicity; details: read-out: Ratio CC50/EC50
Method in brief: (§4)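 Antiviral pairings were EV71 in RD cells, CVB5 in HepG2 cells and ADV7 in HeLa cells. Compounds were added […], and total infectivity was read by crystal violet staining. EC50 is the concentration that cut viral replication by 50%. CC50 came from MTT relative to 0.1% DMSO mock control. SI = CC50/EC50. Data are from three independent experiments.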

Enterovirus [11] = experiment: Antiviral activity against Enterovirus 71 infected in human rhabdomyosarcoma cells assessed as inhibition of virus-induced cytopathogenicity after 48 hrs by crystal violet staining method; assay type: functional, organism-based; details: for EC50: Enterovirus, 71, 48 h; method in brief: as §2
[12] = Cytotoxicity against human rhabdomyosarcoma cells after 72 hrs by MTT assay; assay type: cell-based, Rhabdomyosarcoma cell; method in brief: as §3
[13] = Selectivity index, ratio of CC50 for human HeLa cells to EC50 for Adenovirus type 7 infected in human HeLa cells; assay type: toxicity, cell-based; details: read-out: Ratio CC50/EC50; method in brief: as §4
[14] = Selectivity index, ratio of CC50 for human HepG2 cells to EC50 for Coxsackievirus B5 infected in human HepG2 cells; assay type: toxicity, cell-based; details: read-out: Ratio CC50/EC50; method in brief: as §4
Enterovirus [15] = experiment: Antiviral activity against Enterovirus 71 infected in human rhabdomyosarcoma cells assessed as inhibition of virus-induced cytopathogenicity at 16 ug/ml after 48 hrs by crystal violet staining method; assay type: functional; details: Enterovirus, 71, 48 h; method in brief: as §1

## Oc1ccccc1/C=N/c1sc2c(c1-c1nc3cc(Cl)ccc3s1)CCC2
Influenza A virus [1]
  inhibition: Active
Unidentified adenovirus [2]
  inhibition: Active
Coxsackievirus B5 [3]
  inhibition: Active
Enterovirus [4]
  inhibition: Active
Influenza A virus [5]
  inhibition (INH): <50%
Unidentified adenovirus [6]
  inhibition (INH): <50%
[7]
  CC50 at 72 h: 251 µg/mL (≈ 610 µM)
Coxsackievirus B5 [8]
  inhibition (INH): <50%
[9]
  CC50 at 72 h: 210 µg/mL (≈ 511 µM)
[10]
  selectivity ratio: 19.2
Enterovirus [11]
  EC50: 13.9 µg/mL (≈ 33.8 µM)
[12]
  CC50 at 72 h: 269 µg/mL (≈ 655 µM)

## C(=N\c1sc2c(c1-c1nc3ccccc3s1)CCCC2)/c1ccccc1
Influenza A virus [1]
  inhibition: Active
Unidentified adenovirus [2]
  inhibition at 32 µg/mL: 60%
Coxsackievirus B5 [3]
  inhibition at 32 µg/mL: 60%
Enterovirus [4]
  inhibition at 32 µg/mL: 60%
Influenza A virus [5]
  inhibition (INH): <50%
[13]
  selectivity ratio: 26.5
Unidentified adenovirus [6]
  EC50: 12.5 µg/mL (≈ 33.4 µM)
[7]
  CC50 at 72 h: 333 µg/mL (≈ 890 µM)
[14]
  selectivity ratio: 9.3
Coxsackievirus B5 [8]
  EC50: 32.9 µg/mL (≈ 87.8 µM)
[9]
  CC50 at 72 h: 308 µg/mL (≈ 821 µM)
[10]
  selectivity ratio: 4.9
Enterovirus [11]
  EC50: 14.2 µg/mL (≈ 37.9 µM)
[12]
  CC50 at 72 h: 71.1 µg/mL (≈ 190 µM)

## NC(=O)c1ncn([C@@H]2O[C@H](CO)[C@@H](O)[C@H]2O)n1 [RIBAVIRIN]
[13]
  selectivity ratio: > 15
Unidentified adenovirus [6]
  EC50: 27.8 µg/mL (≈ 114 µM)
[7]
  CC50 at 72 h: > 500 µg/mL
[14]
  selectivity ratio: > 20
Coxsackievirus B5 [8]
  EC50: 22.3 µg/mL (≈ 91.3 µM)
[9]
  CC50 at 72 h: > 500 µg/mL
[10]
  selectivity ratio: > 10
Enterovirus [11]
  EC50: 49.2 µg/mL (≈ 201 µM)
[12]
  CC50 at 72 h: > 500 µg/mL

## Nc1sc2c(c1-c1nc3cc(Cl)ccc3s1)CCCC2
Influenza A virus [5]
  inhibition (INH): <50%
[13]
  selectivity ratio: 20.9
Unidentified adenovirus [6]
  inhibition: Dose-dependent effect
  EC50: 5 µg/mL (≈ 15.6 µM)
[7]
  CC50 at 72 h: 107 µg/mL (≈ 333 µM)
[14]
  selectivity ratio: 26.7
Coxsackievirus B5 [8]
  inhibition: Dose-dependent effect
  EC50: 3.5 µg/mL (≈ 10.9 µM)
[9]
  CC50 at 72 h: 93.7 µg/mL (≈ 292 µM)
[10]
  selectivity ratio: 33.7
Enterovirus [11]
  inhibition: Dose-dependent effect
  EC50: 1.3 µg/mL (≈ 4.05 µM)
[12]
  CC50 at 72 h: 43.5 µg/mL (≈ 136 µM)

## Fc1ccc(/C=N/c2sc3c(c2-c2nc4ccccc4s2)CCCC3)cc1
Enterovirus [15]
  inhibition at 16 µg/mL: 60%
Influenza A virus [1]
  inhibition: Active
Unidentified adenovirus [2]
  inhibition at 32 µg/mL: 60%
Coxsackievirus B5 [3]
  inhibition at 32 µg/mL: 60%
Influenza A virus [5]
  inhibition (INH): <50%
[13]
  selectivity ratio: 13.1
Unidentified adenovirus [6]
  inhibition: Dose-dependent effect
  EC50: 21.1 µg/mL (≈ 53.8 µM)
[7]
  CC50 at 72 h: 277 µg/mL (≈ 705 µM)
[14]
  selectivity ratio: 33.2
Coxsackievirus B5 [8]
  inhibition: Dose-dependent effect
  EC50: 9.7 µg/mL (≈ 24.7 µM)
[9]
  CC50 at 72 h: 324 µg/mL (≈ 826 µM)
[10]
  selectivity ratio: 32.8
Enterovirus [11]
  inhibition: Dose-dependent effect
  EC50: 6.9 µg/mL (≈ 17.6 µM)
[12]
  CC50 at 72 h: 230 µg/mL (≈ 586 µM)

## Oc1ccccc1/C=N/c1sc2c(c1-c1nc3ccccc3s1)CCC2
Influenza A virus [1]
  inhibition: Active
Unidentified adenovirus [2]
  inhibition at 32 µg/mL: 60%
Coxsackievirus B5 [3]
  inhibition at 32 µg/mL: 60%
Enterovirus [4]
  inhibition at 32 µg/mL: 50%
Influenza A virus [5]
  inhibition (INH): <50%
[13]
  selectivity ratio: 9.6
Unidentified adenovirus [6]
  EC50: 17.4 µg/mL (≈ 46.2 µM)
[7]
  CC50 at 72 h: 168 µg/mL (≈ 446 µM)
[14]
  selectivity ratio: 13.8
Coxsackievirus B5 [8]
  EC50: 11.1 µg/mL (≈ 29.5 µM)
[9]
  CC50 at 72 h: 156 µg/mL (≈ 414 µM)
[10]
  selectivity ratio: 12.6
Enterovirus [11]
  EC50: 7.9 µg/mL (≈ 21 µM)
[12]
  CC50 at 72 h: 100 µg/mL (≈ 266 µM)

## C(=N\c1sc2c(c1-c1nc3ccccc3s1)CCCC2)/c1ccc2c(c1)OCO2
Influenza A virus [1]
  inhibition: Active
Unidentified adenovirus [2]
  inhibition: Active
Coxsackievirus B5 [3]
  inhibition: Active
Enterovirus [4]
  inhibition: Active
Influenza A virus [5]
  inhibition (INH): <50%
Unidentified adenovirus [6]
  inhibition (INH): <50%
[7]
  CC50 at 72 h: 568 µg/mL (≈ 1360 µM)
Coxsackievirus B5 [8]
  inhibition (INH): <50%
[9]
  CC50 at 72 h: 329 µg/mL (≈ 787 µM)
[10]
  selectivity ratio: 9.1
Enterovirus [11]
  EC50: 32.6 µg/mL (≈ 77.9 µM)
[12]
  CC50 at 72 h: 299 µg/mL (≈ 714 µM)

## Nc1sc2c(c1-c1nc3cc(Cl)ccc3s1)CCC2
Influenza A virus [5]
  inhibition (INH): <50%
[13]
  selectivity ratio: 7.6
Unidentified adenovirus [6]
  inhibition: Dose-dependent effect
  EC50: 9.8 µg/mL (≈ 31.9 µM)
[7]
  CC50 at 72 h: 75.1 µg/mL (≈ 245 µM)
[14]
  selectivity ratio: 10.4
Coxsackievirus B5 [8]
  inhibition: Dose-dependent effect
  EC50: 6.4 µg/mL (≈ 20.9 µM)
[9]
  CC50 at 72 h: 67.8 µg/mL (≈ 221 µM)
[10]
  selectivity ratio: 46.9
Enterovirus [11]
  inhibition: Dose-dependent effect
  EC50: 1.2 µg/mL (≈ 3.91 µM)
[12]
  CC50 at 72 h: 59.1 µg/mL (≈ 193 µM)

## Oc1ccccc1/C=N/c1sc2c(c1-c1nc3ccccc3s1)CCCC2
Enterovirus [15]
  inhibition at 16 µg/mL: 60%
Influenza A virus [1]
  inhibition: Active
Unidentified adenovirus [2]
  inhibition at 32 µg/mL: 60%
Coxsackievirus B5 [3]
  inhibition at 32 µg/mL: 60%
Influenza A virus [5]
  inhibition (INH): <50%
[13]
  selectivity ratio: 11.1
Unidentified adenovirus [6]
  inhibition: Dose-dependent effect
  EC50: 10.8 µg/mL (≈ 27.7 µM)
[7]
  CC50 at 72 h: 122 µg/mL (≈ 312 µM)
[14]
  selectivity ratio: 20.8
Coxsackievirus B5 [8]
  inhibition: Dose-dependent effect
  EC50: 5.4 µg/mL (≈ 13.8 µM)
[9]
  CC50 at 72 h: 114 µg/mL (≈ 292 µM)
[10]
  selectivity ratio: 20.3
Enterovirus [11]
  inhibition: Dose-dependent effect
  EC50: 2 µg/mL (≈ 5.12 µM)
[12]
  CC50 at 72 h: 42.4 µg/mL (≈ 108 µM)

## C(=C\c1ccccc1)/C=N/c1sc2c(c1-c1nc3ccccc3s1)CCCC2
Influenza A virus [1]
  inhibition: Active
Unidentified adenovirus [2]
  inhibition: Active
Coxsackievirus B5 [3]
  inhibition: Active
Enterovirus [4]
  inhibition: Active
Influenza A virus [5]
  inhibition (INH): <50%
Unidentified adenovirus [6]
  inhibition (INH): <50%
[7]
  CC50 at 72 h: 389 µg/mL (≈ 971 µM)
[14]
  selectivity ratio: 31.6
Coxsackievirus B5 [8]
  EC50: 14.7 µg/mL (≈ 36.7 µM)
[9]
  CC50 at 72 h: 467 µg/mL (≈ 1170 µM)
Enterovirus [11]
  inhibition (INH): <50%
[12]
  CC50 at 72 h: 207 µg/mL (≈ 517 µM)

## Nc1sc2c(c1-c1nc3ccccc3s1)CCCC2
Influenza A virus [5]
  inhibition (INH): <50%
Unidentified adenovirus [6]
  inhibition (INH): <50%
[7]
  CC50 at 72 h: 475 µg/mL (≈ 1660 µM)
[14]
  selectivity ratio: 11.9
Coxsackievirus B5 [8]
  EC50: 14.5 µg/mL (≈ 50.6 µM)
[9]
  CC50 at 72 h: 163 µg/mL (≈ 570 µM)
[10]
  selectivity ratio: 17.8
Enterovirus [11]
  EC50: 14.1 µg/mL (≈ 49.2 µM)
[12]
  CC50 at 72 h: 253 µg/mL (≈ 883 µM)
